Results from ChEMBL document CHEMBL1148178, “Dicranin, an antimicrobial and 15-lipoxygenase inhibitor from the moss Dicranum scoparium” (1993).
Activity calls are given as the source filed them. The rule behind the calls is not given here.

Key:
Bacillus cereus [1] = assay: Antibacterial activity against Bacillus cereus NCIB 3329 at 100 ug/disk after 24 hrs by disk diffusion assay; assay type: functional; conditions: read-out: Diameter of inhibition zone
Method in brief: (§1)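 Sterile 6 mm filter-paper disc bearing sample set in the centre of a Petri dish of 15 ml plate count agar. Overlaid with 3 ml soft nutrient agar (nutrient broth + 0.7% agar) seeded with 1% of a 16–18 h culture of the test strain. Read-out is the diameter of the growth-free zone around the disc.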

Staphylococcus aureus [2] = assay: Antibacterial activity against Staphylococcus aureus T-AQ 49/YF29 at 250 ug/disk after 24 hrs by disk diffusion assay; assay type: functional; conditions: read-out: Diameter of inhibition zone; method in brief: as §1
Pseudomonas aeruginosa = assay: Antibacterial activity against Pseudomonas aeruginosa ATCC 10145 at 1 mg/disk after 24 hrs by disk diffusion assay; assay type: functional, organism-based; method in brief: as §1
Salmonella typhimurium = assay: Antibacterial activity against Salmonella Typhimurium NCIB 10248 at 1 mg/disk after 24 hrs by disk diffusion assay; assay type: functional, organism-based; conditions: Salmonella enterica subsp. enterica serovar Typhimurium; method in brief: as §1
[3] = test system: Geobacillus stearothermophilus; assay: Bactericidal activity against sBacillus stearothermophilus NCA 1518 at 200 ug/ml by liquid culture assay; assay type: functional, organism-based
Method in brief: (§2)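 Wells hold brain heart infusion (200 µl) plus 50 µl inoculum at 10³–10⁵ cfu/ml, with dicranin added as the sodium salt in water (10–200 μg/ml tested). Cultures are incubated at the strain's optimal growth temperature. Duplicate 100 µl samples are taken at 0, 2, 4, 6, 8 and 24 h, diluted in tryptone salt to 10–500 bacteria/plate, plated on plate count agar, and colonies counted after 24 h.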

Bacillus subtilis [4] = assay: Antibacterial activity against Bacillus subtilis NCIB 3610 at 10 ug/disk after 24 hrs by disk diffusion assay; assay type: functional; conditions: read-out: Diameter of inhibition zone; method in brief: as §1
Staphylococcus aureus [5] = assay: Antibacterial activity against Staphylococcus aureus T-AQ 49/YF29 at 10 ug/disk after 24 hrs by disk diffusion assay; assay type: functional; conditions: read-out: Diameter of inhibition zone; method in brief: as §1
Bacillus cereus [6] = assay: Antibacterial activity against Bacillus cereus NCIB 3329 at 1000 ug/disk after 24 hrs by disk diffusion assay; assay type: functional; conditions: read-out: Diameter of inhibition zone; method in brief: as §1
[7] = test system: Geobacillus stearothermophilus; assay: Antibacterial activity against Bacillus stearothermophilus NCA 1518 at 125 ug/disk after 24 hrs by disk diffusion assay; assay type: functional; conditions: read-out: Diameter of inhibition zone; method in brief: as §1
Escherichia coli = assay: Antibacterial activity against Escherichia coli B74-1 at 1 mg/disk after 24 hrs by disk diffusion assay; assay type: functional, organism-based; method in brief: as §1
Enterococcus faecalis [8] = assay: Antibacterial activity against Streptococcus faecalis NCIB 775 at 75 ug/disk after 24 hrs by disk diffusion assay; assay type: functional; conditions: read-out: Diameter of inhibition zone
Method in brief: (§3)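 Test material loaded onto 6 mm sterile filter-paper discs. Each disc sits at the centre of a plate of 15 ml plate count agar overlaid with 3 ml soft nutrient agar (nutrient broth + 0.7% agar) carrying 1% of a 16–18 h culture. Activity is read as the diameter of the no-growth zone around the disc.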

Bacillus subtilis [9] = assay: Antibacterial activity against Bacillus subtilis NCIB 3610 at 1000 ug/disk after 24 hrs by disk diffusion assay; assay type: functional; conditions: read-out: Diameter of inhibition zone; method in brief: as §1
Staphylococcus aureus [10] = assay: Antibacterial activity against Staphylococcus aureus T-AQ 49/YF29 at 50 ug/disk after 24 hrs by disk diffusion assay; assay type: functional; conditions: read-out: Diameter of inhibition zone; method in brief: as §1
[11] = test system: Geobacillus stearothermophilus; assay: Antibacterial activity against Bacillus stearothermophilus NCA 1518 at 50 ug/disk after 24 hrs by disk diffusion assay; assay type: functional; conditions: read-out: Diameter of inhibition zone; method in brief: as §1
[12] = test system: Geobacillus stearothermophilus; assay: Bactericidal activity against Bacillus stearothermophilus NCA 1518 at 50 to 150 ug/ml upto 4 hrs by liquid culture assay; assay type: functional, organism-based; method in brief: as §2
[13] = test system: Geobacillus stearothermophilus; assay: Antibacterial activity against Bacillus stearothermophilus NCA 1518 after 24 hrs by disk diffusion assay; assay type: functional, organism-based; method in brief: as §1
Staphylococcus aureus [14] = assay: Antibacterial activity against Staphylococcus aureus T-AQ 49/YF29 at 125 ug/disk after 24 hrs by disk diffusion assay; assay type: functional; conditions: read-out: Diameter of inhibition zone; method in brief: as §1
[15] = test system: Geobacillus stearothermophilus; assay: Antibacterial activity against Bacillus stearothermophilus NCA 1518 at 10 ug/disk after 24 hrs by disk diffusion assay; assay type: functional; conditions: read-out: Diameter of inhibition zone; method in brief: as §1
Bacillus cereus [16] = assay: Antibacterial activity against Bacillus cereus NCIB 3329 at 50 ug/disk after 24 hrs by disk diffusion assay; assay type: functional; conditions: read-out: Diameter of inhibition zone; method in brief: as §1
Bacillus subtilis [17] = assay: Antibacterial activity against Bacillus subtilis NCIB 3610 at 75 ug/disk after 24 hrs by disk diffusion assay; assay type: functional; conditions: read-out: Diameter of inhibition zone; method in brief: as §1
Staphylococcus aureus [18] = assay: Antibacterial activity against Staphylococcus aureus T-AQ 49/YF29 at 1000 ug/disk after 24 hrs by disk diffusion assay; assay type: functional; conditions: read-out: Diameter of inhibition zone; method in brief: as §1
Bacillus cereus [19] = assay: Antibacterial activity against Bacillus cereus NCIB 3329 at 125 ug/disk after 24 hrs by disk diffusion assay; assay type: functional; conditions: read-out: Diameter of inhibition zone; method in brief: as §1
Enterococcus faecalis [20] = assay: Antibacterial activity against Streptococcus faecalis NCIB 775 at 50 ug/disk after 24 hrs by disk diffusion assay; assay type: functional; conditions: read-out: Diameter of inhibition zone; method in brief: as §3
Bacillus cereus [21] = assay: Antibacterial activity against Bacillus cereus NCIB 3329 at 10 ug/disk after 24 hrs by disk diffusion assay; assay type: functional; conditions: read-out: Diameter of inhibition zone; method in brief: as §1
Bacillus cereus [22] = assay: Antibacterial activity against Bacillus cereus NCIB 3329 at 75 ug/disk after 24 hrs by disk diffusion assay; assay type: functional; conditions: read-out: Diameter of inhibition zone; method in brief: as §1
Bacillus subtilis [23] = assay: Antibacterial activity against Bacillus subtilis NCIB 3610 at 50 ug/disk after 24 hrs by disk diffusion assay; assay type: functional; conditions: read-out: Diameter of inhibition zone; method in brief: as §1
Bacillus subtilis [24] = assay: Antibacterial activity against Bacillus subtilis NCIB 3610 at 250 ug/disk after 24 hrs by disk diffusion assay; assay type: functional; conditions: read-out: Diameter of inhibition zone; method in brief: as §1

SMILES: CC/C=C\C/C=C\C/C=C\CC#CCCCCC(=O)O [DICRANIN]
- zone of inhibition at 100 µg/disc (Bacillus cereus [1]): 15 mm
- zone of inhibition at 250 µg/disc (Staphylococcus aureus [2]): 21 mm
- Activity (Pseudomonas aeruginosa): inactive
- Activity (Salmonella typhimurium): inactive
- Activity [3]: Active
- zone of inhibition at 10 µg/disc (Bacillus subtilis [4]): 0 mm
- zone of inhibition at 10 µg/disc (Staphylococcus aureus [5]): 0 mm
- zone of inhibition at 1000 µg/disc (Bacillus cereus [6]): 25 mm
- zone of inhibition at 125 µg/disc [7]: 17 mm
- Activity (Escherichia coli): inactive
- zone of inhibition at 75 µg/disc (Enterococcus faecalis [8]): 13 mm
- zone of inhibition at 1000 µg/disc (Bacillus subtilis [9]): 20 mm
- zone of inhibition at 50 µg/disc (Staphylococcus aureus [10]): 11 mm
- zone of inhibition at 50 µg/disc [11]: 11 mm
- Activity [12]: Active
- Activity [13]: Active
- zone of inhibition at 125 µg/disc (Staphylococcus aureus [14]): 17 mm
- zone of inhibition at 10 µg/disc [15]: 0 mm
- zone of inhibition at 50 µg/disc (Bacillus cereus [16]): 10 mm
- zone of inhibition at 75 µg/disc (Bacillus subtilis [17]): 13 mm
- zone of inhibition at 1000 µg/disc (Staphylococcus aureus [18]): 23 mm
- zone of inhibition at 125 µg/disc (Bacillus cereus [19]): 16 mm
- zone of inhibition at 50 µg/disc (Enterococcus faecalis [20]): 12 mm
- zone of inhibition at 10 µg/disc (Bacillus cereus [21]): 0 mm
- zone of inhibition at 75 µg/disc (Bacillus cereus [22]): 11 mm
- zone of inhibition at 50 µg/disc (Bacillus subtilis [23]): 11 mm
- zone of inhibition at 250 µg/disc (Bacillus subtilis [24]): 16 mm
